Test results: publication PMC7808142 (ACS Omega, 2020)

How the values were obtained:
[1] = Pharmacokinetics in rats after intravenous and oral administration; type: in vivo, Sprague-Dawley rats; details: rat; for AUC(0-inf) / AUC(0-t) / C0 / MRT last / Vd / clearance / half-life / Cmax / bioavailability / Tmax: male, Sprague-Dawley, plasma; for half-life: t1/2, rat; for half-life / Tmax / AUCextr / t1/2: n = 3
In short: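 Male SD rats (220–250 g), fasted 12 h, with jugular vein cannulae placed 2 days earlier under pentobarbital. Groups of 3 received 5 mg/kg iv (2 mg/mL with 30% HP-β-CD) or 100 mg/kg po (10 mg/mL suspension in 0.5% CMC-Na). Plasma (50 μL) was mixed with terfenadine internal standard and analysed by MRM LC-MS/MS (calibration 1.00–1000 ng/mL). Parameters are mean ± SD.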

[2] = Stability in rat plasma under different storage conditions; type: in vitro ADME; details: n = 5
[3] = autosampler for 24 h (4 °C), spiked 2.00 ng/mL
[4] = autosampler for 24 h (4 °C), spiked 50.0 ng/mL
[5] = autosampler for 24 h (4 °C), spiked 800 ng/mL
[6] = long-term (30 days at -80 °C), spiked 2.00 ng/mL
[7] = long-term (30 days at -80 °C), spiked 50.0 ng/mL
[8] = long-term (30 days at -80 °C), spiked 800 ng/mL
[9] = three freeze/thaw cycles, spiked 2.00 ng/mL
[10] = three freeze/thaw cycles, spiked 50.0 ng/mL
[11] = three freeze/thaw cycles, spiked 800 ng/mL

SMILES | AUC(0-inf) ([1]; iv, 5 mg/kg) [ng·h/mL] | AUC(0-t) ([1]; iv, 5 mg/kg) [ng·h/mL] | C0 ([1]; iv, 5 mg/kg) [ng/mL] | MRT last ([1]; iv, 5 mg/kg) [h] | Vd ([1]; iv, 5 mg/kg) [L/kg] | clearance ([1]; iv, 5 mg/kg) [mL/min/kg] | half-life ([1]; iv, 5 mg/kg, i.v. 5 mg/kg) [h] | AUC(0-inf) ([1]; po, 100 mg/kg) [ng·h/mL] | AUC(0-t) ([1]; po, 100 mg/kg) [ng·h/mL] | Cmax ([1]; po, 100 mg/kg) [ng/mL] | MRT last ([1]; po, 100 mg/kg) [h] | bioavailability ([1]; po, 100 mg/kg) [%] | Tmax ([1]; po, 100 mg/kg, p.o. 100 mg/kg) [h] | half-life ([1]; po, 100 mg/kg, p.o. 100 mg/kg) [h] | time after which the compound could not be detected in blood ([1]; i.v. 5 mg/kg) [h] | AUCextr ([1]; i.v. 5 mg/kg) [%] | t1/2 ([1]; i.v. 5 mg/kg, 5 mg/kg) [h] | time until which the compound was detectable in plasma (above LLOQ) ([1]; p.o. 100 mg/kg) [h] | AUCextr ([1]; p.o. 100 mg/kg) [%] | stability, measured concentration [2, 3] [ng/mL] | further results
C[C@@H]1CC[C@H]2[C@@H](C)C(=O)O[C@@H]3O[C@@]4(C)CC[C@@H]1[C@]32OO4 [artemisinin, Artemisinin] | 130 ± 39.1 | 129 ± 38.9 | 700 ± 166 | 0.408 ± 0.066 | 45.1 ± 12.3 | 674 ± 174 | 0.77 ± 0.06 | 318 ± 21.6 | 309 ± 22.3 | 65.1 ± 10.4 | 3.46 ± 0.249 | 12.2 ± 0.832 | 1.33 ± 0.58 | 2.22 ± 0.25 | 4 | 0.967 ± 0.110 | 0.773 ± 0.0598 | 12 | 2.89 ± 0.999 | 1.91 ± 0.02 | stability, accuracy (%, RE) [2, 3]: 95.7%; stability, accuracy (%, RE) [2, 4]: 91.0%; stability, measured concentration [2, 4]: 45.5 ± 0.66 ng/mL; stability, accuracy (%, RE) [2, 5]: 97.1%; stability, measured concentration [2, 5]: 777 ± 6.68 ng/mL; stability, accuracy (%, RE) [2, 6]: 97.3%; stability, measured concentration [2, 6]: 1.95 ± 0.02 ng/mL; stability, accuracy (%, RE) [2, 7]: 91.3%; stability, measured concentration [2, 7]: 45.7 ± 1.46 ng/mL; stability, accuracy (%, RE) [2, 8]: 95.2%; stability, measured concentration [2, 8]: 762 ± 9.29 ng/mL; stability, accuracy (%, RE) [2, 9]: 95.2%; stability, measured concentration [2, 9]: 1.90 ± 0.02 ng/mL; stability, accuracy (%, RE) [2, 10]: 95.2%; stability, measured concentration [2, 10]: 47.6 ± 0.52 ng/mL; stability, accuracy (%, RE) [2, 11]: 96.3%; stability, measured concentration [2, 11]: 770 ± 9.11 ng/mL
C[C@@H]1CC[C@H]2[C@@H](C)C(=O)O[C@@H]3O[C@@]4(C)CC[C@@H]1[C@]32O4 [deoxyartemisinin, Deoxyartemisinin] | 222 ± 47.1 | 219 ± 46.1 | 1070 ± 173 | 0.671 ± 0.183 | 48.3 ± 8 | 385 ± 74.5 | 1.12 ± 0.16 | 71 ± 14.1 | 67.3 ± 14.2 | 62.4 ± 31.3 | 1.21 ± 0.388 | 1.6 ± 0.317 | ~0.39 | 1.12 ± 0.156 | 8 | 1.33 ± 0.214 | 1.45 ± 0.059 | 6 | 5.33 ± 1.92 | 2.18 ± 0.10 | stability, accuracy (%, RE) [2, 4]: 99.0%; stability, measured concentration [2, 4]: 53.9 ± 1.66 ng/mL; stability, accuracy (%, RE) [2, 5]: 99.0%; stability, measured concentration [2, 5]: 782 ± 26.3 ng/mL; stability, accuracy (%, RE) [2, 6]: 101.5%; stability, measured concentration [2, 6]: 2.03 ± 0.07 ng/mL; stability, accuracy (%, RE) [2, 7]: 108.4%; stability, measured concentration [2, 7]: 54.2 ± 1.91 ng/mL; stability, accuracy (%, RE) [2, 8]: 96.0%; stability, measured concentration [2, 8]: 768 ± 50.2 ng/mL; stability, measured concentration [2, 9]: 1.98 ± 0.08 ng/mL; stability, accuracy (%, RE) [2, 10]: 109.1%; stability, measured concentration [2, 10]: 52.3 ± 0.99 ng/mL; stability, accuracy (%, RE) [2, 11]: 109.1%; stability, measured concentration [2, 11]: 774 ± 16.0 ng/mL
